From ChEMBL document CHEMBL1153600, “Synthesis of novel trans-stilbene derivatives and evaluation of their potent antioxidant and neuroprotective effects” (Eur J Med Chem, 2009)
Calls of active or inactive are those of the source. No cut-off for these calls is given here.

Experiments:
[1] = Neuroprotective activity in ICR mouse cortical neuron cells assessed as prevention of excitotoxic neuronal death after 24 hrs by LDH assay; type: functional; settings: Cortical neurone, read-out: ED50 (the source's name)
How it was run: (§1)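 Primary cortical cultures from ICR mouse embryos at gestational day 15, plated on poly-D-lysine/laminin at 4.8 × 10⁵ cells/well in MEM with 5% FCS and mouse serum. Compound at 1–50 µM was co-applied with glutamate 50 µM for 24 h at 37 °C. LDH released into the medium was followed by NADH consumption with pyruvate, read at 340 nm. Mean ± SD of three observations.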

BV-2 [2] = assay: Antiinflammatory activity against mouse BV2 microglia cells assessed as inhibition of LPS-induced NO production after 24 hrs; type: functional; settings: BV-2, 24 h, read-out: ED50 (the source's name)
How it was run: (§2)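 BV-2 murine microglia kept in DMEM with 10% FBS and penicillin/streptomycin (37 °C, 5% CO2). Cells were plated at 1 × 10⁵ cells/mL and stimulated with LPS 100 ng/mL, alone or with compound at 1, 10 or 50 µM, for 24 h at 37 °C. Nitrite in the medium was read by Griess reagent at 540 nm. Mean ± SD of three observations.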

[3] = tested on: Radical scavenging activity; assay: Antioxidant activity assessed as DPPH radical scavenging activity at 200 uM; type: functional
How it was run: (§3)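 DPPH radical bleaching, tested at 10, 50, 100 and 200 µM (printed as mM) following a published method, with resveratrol as reference.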

[4] = tested on: Radical scavenging activity; assay: Antioxidant activity assessed as DPPH radical scavenging activity at 50 uM; type: functional; how it was run: as §3
[5] = tested on: Radical scavenging activity; assay: Antioxidant activity assessed as DPPH radical scavenging activity; type: functional; how it was run: as §3
[6] = tested on: Radical scavenging activity; assay: Antioxidant activity assessed as DPPH radical scavenging activity at 100 uM; type: functional; how it was run: as §3
Cortical neurone [7] = assay: Neuroprotective activity in ICR mouse cortical neuron cells assessed as prevention of glutamate-induced neurotoxicity at 10 to 50 uM after 24 hrs by LDH assay; type: functional; how it was run: as §1
[8] = tested on: Radical scavenging activity; assay: Antioxidant activity assessed as DPPH radical scavenging activity at 10 uM; type: functional; how it was run: as §3
Cortical neurone [9] = assay: Neuroprotective activity in ICR mouse cortical neuron cells assessed as prevention of glutamate-induced neurotoxicity at 1 uM after 24 hrs by LDH assay; type: functional; how it was run: as §1
BV-2 [10] = assay: Antiinflammatory activity against mouse BV2 microglia cells assessed as inhibition of LPS-induced NO production at 1 uM after 24 hrs; type: functional, cell-based; how it was run: as §2
BV-2 [11] = assay: Antiinflammatory activity against mouse BV2 microglia cells assessed as inhibition of LPS-induced NO production at 10 to 50 uM after 24 hrs; type: functional, cell-based; how it was run: as §2

O=C/C=C/c1ccc(/C=C/c2ccc(O)c(O)c2)cc1
EC50 [1]: 42.3 µM | EC50 (BV-2 [2]): 1510 nM | Activity [3]: 54.4% | Activity [4]: 21.2% | IC50 [5]: > 200 µM | Activity [6]: 28.8% | Activity (Cortical neurone [7]): Active | Activity [8]: 13.2% | Activity (Cortical neurone [9]): Active | Activity (BV-2 [10]): Active

O=C(c1ccc(/C=C/c2ccc(O)c(O)c2)cc1)N1CCC(Cc2ccccc2)CC1
EC50 (BV-2 [2]): 1120 nM | Activity [3]: 25.8% | Activity [4]: 10.1% | IC50 [5]: > 200 µM | Activity [6]: 17.4% | Activity (Cortical neurone [7]): Active | Activity [8]: 4.75% | Activity (BV-2 [10]): Active

O=C(NCC1CCCO1)c1ccc(/C=C/c2ccc(O)c(O)c2)cc1 (configuration not stated)
Activity [3]: 31.7% | Activity [4]: 18% | IC50 [5]: > 200 µM | Activity [6]: 26.5% | Activity [8]: 16.7%

Oc1ccc(/C=C/c2cc(O)cc(O)c2)cc1 [RESVERATROL]
Activity [3]: 33.8% | Activity [4]: 8.44% | IC50 [5]: > 200 µM | Activity [6]: 28.4% | Activity [8]: 9.45%

O=C(Nc1ccccc1)c1ccc(/C=C/c2ccc(O)c(O)c2)cc1
Activity [3]: 59.8% | Activity [4]: 17.6% | IC50 [5]: > 200 µM | Activity [6]: 27.1% | Activity [8]: 10.2%

O=C(c1ccc(/C=C/c2ccc(O)c(O)c2)cc1)N1CCOCC1
Activity [3]: 29.4% | Activity [4]: 10.2% | IC50 [5]: > 200 µM | Activity [6]: 19.1% | Activity [8]: 5.7%

C=CCN1CCN(C(=O)c2ccc(/C=C/c3ccc(O)c(O)c3)cc2)CC1
Activity [3]: 62.4% | Activity [4]: 31.2% | IC50 [5]: 141 µM | Activity [6]: 40% | Activity [8]: 24.8%

C=CCNC(=O)c1ccc(/C=C/c2ccc(O)c(O)c2)cc1
EC50 [1]: 29.6 µM | EC50 (BV-2 [2]): 1950 nM | Activity [3]: 74.1% | Activity [4]: 29% | IC50 [5]: 98.1 µM | Activity [6]: 41.7% | Activity (Cortical neurone [7]): Active | Activity [8]: 15% | Activity (BV-2 [11]): Active

O=C(NC1CCCCC1)c1ccc(/C=C/c2ccc(O)c(O)c2)cc1
Activity [3]: 68.7% | Activity [4]: 22.5% | IC50 [5]: 128 µM | Activity [6]: 40.2% | Activity [8]: 17.2%

CCOC(=O)c1cccc(NC(=O)c2ccc(/C=C/c3ccc(O)c(O)c3)cc2)c1
Activity [3]: 62.8% | Activity [4]: 29.3% | IC50 [5]: 127 µM | Activity [6]: 44.1% | Activity [8]: 21.3%

CCCCCCCCCCNC(=O)c1ccc(/C=C/c2ccc(O)c(O)c2)cc1
Activity [3]: 79.1% | Activity [4]: 42% | IC50 [5]: 47.9 µM | Activity [6]: 75.2% | Activity [8]: 18.5%

O=C(c1ccccc1)N1CCN(C(=O)c2ccc(/C=C/c3ccc(O)c(O)c3)cc2)CC1
Activity [3]: 59.1% | Activity [4]: 24.6% | IC50 [5]: 185 µM | Activity [6]: 36.7% | Activity [8]: 17.2%

O=C(NCc1ccco1)c1ccc(/C=C/c2ccc(O)c(O)c2)cc1
EC50 [1]: 58.3 µM | EC50 (BV-2 [2]): 820 nM | Activity [3]: 79.2% | Activity [4]: 35.1% | IC50 [5]: 69 µM | Activity [6]: 48% | Activity (Cortical neurone [7]): Active | Activity [8]: 21.9% | Activity (BV-2 [11]): Active

CC1CCN(C(=O)c2ccc(/C=C/c3ccc(O)c(O)c3)cc2)CC1
Activity [3]: 48.6% | Activity [4]: 21.3% | IC50 [5]: > 200 µM | Activity [6]: 31.5% | Activity [8]: 15.1%

OC/C=C/c1ccc(/C=C/c2ccc(O)c(O)c2)cc1
Activity [3]: 17.3% | Activity [4]: 8.64% | IC50 [5]: > 200 µM | Activity [6]: 11.5% | Activity [8]: 6.82%

COC(=O)c1ccc(/C=C/c2ccc(O)c(O)c2)cc1
Activity [3]: 29.3% | Activity [4]: 8.95% | IC50 [5]: > 200 µM | Activity [6]: 16.5% | Activity [8]: 2.31%

O=C(NCCCN1CCCC1=O)c1ccc(/C=C/c2ccc(O)c(O)c2)cc1
Activity [3]: 44% | Activity [4]: 22.2% | IC50 [5]: > 200 µM | Activity [6]: 28.4% | Activity [8]: 12.9%

O=C(CNC(=O)c1ccccc1)OCc1ccc(/C=C/c2ccc(O)c(O)c2)cc1
Activity [3]: 46.9% | Activity [4]: 28.1% | IC50 [5]: > 200 µM | Activity [6]: 33.2% | Activity [8]: 21.2% | Activity (Cortical neurone [9]): Active

COC(=O)/C=C/c1ccc(/C=C/c2ccc(O)c(O)c2)cc1
Activity [3]: 5.29% | Activity [4]: 5.31% | IC50 [5]: > 200 µM | Activity [6]: 5.73% | Activity [8]: 5.91%

O=C(NCc1ccccc1F)c1ccc(/C=C/c2ccc(O)c(O)c2)cc1
Activity [3]: 88% | Activity [4]: 42.2% | IC50 [5]: 43.6 µM | Activity [6]: 52.3% | Activity [8]: 29.8%
